Test results from publication PMC9052575 (RSC Advances, 2020).
Where two headings read alike, the source gives them in different places.

Columns and labels:
[1] = tested on: MCF-7 cells; experiment: MTT anti-proliferative assay, MCF-7; type: cell-based, human; settings: for IC50: read-out: IC50 against MCF-7 cells
[2] = tested on: MDA-MB-231 cells; experiment: MTT anti-proliferative assay, MDA-MB-231; type: cell-based, human; settings: read-out: IC50 against MDA-MB-231 cells
[3] = tested on: HEK-293 cells; experiment: MTT toxicity assay, normal/non-tumor HEK-293 cells; type: cell-based; settings: Homo sapiens, HEK293, read-out: IC50 against HEK-293 cells
Method in brief: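 HEK-293 cells seeded at 5000 cells/well in triplicate. After 24 h, exposed for 24 h at 37 °C and 5% CO2 to test compound at 1–100 μM, diluted in complete DMEM. MTT (5 mg mL−1 stock in PBS) added for 2 h, then 10% SDS/10 mM HCl for 16 h at 37 °C. OD read at 570 nm.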

[4] = MTT assay, 24 hours treatment, 1-100 μM

## O=C(/C=C/[c-]1cccc1)c1ccc(OCc2cn(CCN3C(=O)c4cccc5cccc(c45)C3=O)nn2)cc1.[Fe+2].c1cc[cH-]c1 [14a, (E)-2-(2-(4-((4-(3-Ferrocenyl-acryloyl)phenoxy)methyl)-1H-1,2,3-triazol-1-yl)ethyl)-1H-benzo[de]isoquinoline-1,3(2H)-dione]
[1]; [4]
  IC50: > 100 µM
[2]; [4]
  IC50: > 100 µM

## O=C(/C=C/c1ccc([N+](=O)[O-])cc1)c1ccc(OCc2cn(CCN3C(=O)c4cccc5cccc(c45)C3=O)nn2)cc1 [12d, (E)-2-(2-(4-((4-(3-(4-Nitrophenyl)acryloyl)phenoxy)methyl)-1H-1,2,3-triazol-1-yl)ethyl)-1H-benzo[de]isoquinoline-1,3(2H)-dione]
[1]; Homo sapiens, MCF7, 24 h
  IC50: > 100 µM
[2]; Homo sapiens, MDA-MB-231, 24 h
  IC50: > 100 µM

## O=C(C=Cc1ccccc1)c1ccc(OCc2cn(CCCN3C(=O)c4cccc5cccc(c45)C3=O)nn2)cc1 [12e, 2-(3-(4-((4-Cinnamoylphenoxy)methyl)-1H-1,2,3-triazol-1-yl)propyl)-1H-benzo[de]isoquinoline-1,3(2H)-dione]
[1]; Homo sapiens, MCF7, 24 h
  IC50: > 100 µM
[2]; Homo sapiens, MDA-MB-231, 24 h
  IC50: > 100 µM

## CC(=O)N1N=C(c2ccc(OCc3cn(CCCN4C(=O)c5cccc6cccc(c56)C4=O)nn3)cc2)CC1c1ccc([N+](=O)[O-])cc1 (stereo not shown) [13h, 2-(3-(4-((4-(1-Acetyl-5-(4-nitrophenyl)-4,5-dihydro-1H-pyrazol-3-yl)phenoxy)methyl)-1H-1,2,3-triazol-1-yl)propyl)-1H-benzo[de]isoquinoline-1,3(2H)-dione]
[1]; Homo sapiens, MCF7, 24 h
  IC50: > 100 µM
[2]; Homo sapiens, MDA-MB-231, 24 h
  IC50: > 100 µM

## CC(CN1C(=O)c2cccc3cccc(c23)C1=O)n1cc(COc2ccc(C(=O)/C=C/[c-]3cccc3)cc2)nn1.[Fe+2].c1cc[cH-]c1 (stereo not shown) [14b, (E)-2-(2-(4-((4-(3-Ferrocenyl-acryloyl)phenoxy)methyl)-1H-1,2,3-triazol-1-yl)propyl)-1H-benzo[de]isoquinoline-1,3(2H)-dione]
[1]; [4]
  IC50: > 100 µM
[2]; [4]
  IC50: > 100 µM

## COc1ccc(OC)c(/C=C/C(=O)c2ccc(OCc3cn(CCN4C(=O)c5cccc6cccc(c56)C4=O)nn3)cc2)c1 [12c, (E)-2-(2-(4-((4-(3-(2,5-Dimethoxyphenyl)acryloyl)phenoxy)methyl)-1H-1,2,3-triazol-1-yl)ethyl)-1H-benzo[de]isoquinoline-1,3(2H)-dione]
[1]; Homo sapiens, MCF7, 24 h
  IC50: > 100 µM
[2]; Homo sapiens, MDA-MB-231, 24 h
  IC50: > 100 µM

## COc1ccc(/C=C/C(=O)c2ccc(OCc3cn(CCCN4C(=O)c5cccc6cccc(c56)C4=O)nn3)cc2)cc1 [12f, (E)-2-(3-(4-((4-(3-(4-Methoxyphenyl)acryloyl)phenoxy)methyl)-1H-1,2,3-triazol-1-yl)propyl)-1H-benzo[de]isoquinoline-1,3(2H)-dione]
[1]; Homo sapiens, MCF7, 24 h
  IC50: > 100 µM
[2]; Homo sapiens, MDA-MB-231, 24 h
  IC50: > 100 µM

## COc1ccc(/C=C/C(=O)c2ccc(OCc3cn(CCN4C(=O)c5cccc6cccc(c56)C4=O)nn3)cc2)cc1 [12b, (E)-2-(2-(4-((4-(3-(4-Methoxyphenyl)acryloyl)phenoxy)methyl)-1H-1,2,3-triazol-1-yl)ethyl)-1H-benzo[de]isoquinoline-1,3(2H)-dione]
[1]; Homo sapiens, MCF7, 24 h
  IC50: > 100 µM
[2]; Homo sapiens, MDA-MB-231, 24 h
  IC50: > 100 µM

## CC(=O)N1N=C(c2ccc(OCc3cn(CCCN4C(=O)c5cccc6cccc(c56)C4=O)nn3)cc2)CC1c1ccccc1 (stereo not shown) [13e, 2-(3-(4-((4-(1-Acetyl-5-phenyl-4,5-dihydro-1H-pyrazol-3-yl)phenoxy)methyl)-1H-1,2,3-triazol-1-yl)propyl)-1H-benzo[de]isoquinoline-1,3(2H)-dione]
[1]; Homo sapiens, MCF7, 24 h
  IC50: > 100 µM
[2]; Homo sapiens, MDA-MB-231, 24 h
  IC50: > 100 µM

## COc1ccc(C2CC(c3ccc(OCc4cn(CCN5C(=O)c6cccc7cccc(c67)C5=O)nn4)cc3)=NN2C(C)=O)cc1 (stereo not shown) [13b, 2-(2-(4-((4-(1-Acetyl-5-(4-methoxyphenyl)-4,5-dihydro-1H-pyrazol-3-yl)phenoxy)methyl)-1H-1,2,3-triazol-1-yl)ethyl)-1H-benzo[de]isoquinoline-1,3(2H)-dione]
[1]; Homo sapiens, MCF7, 24 h
  IC50: > 100 µM
[2]; Homo sapiens, MDA-MB-231, 24 h
  IC50: > 100 µM

## COc1ccc(OC)c(C2CC(c3ccc(OCc4cn(CCN5C(=O)c6cccc7cccc(c67)C5=O)nn4)cc3)=NN2C(C)=O)c1 (stereo not shown) [13c, 2-(2-(4-((4-(1-Acetyl-5-(2,5-dimethoxyphenyl)-4,5-dihydro-1H-pyrazol-3-yl)phenoxy)methyl)-1H-1,2,3-triazol-1-yl)ethyl)-1H-benzo[de]isoquinoline-1,3(2H)-dione]
[1]; Homo sapiens, MCF7, 24 h
  IC50: > 100 µM
[2]; Homo sapiens, MDA-MB-231, 24 h
  IC50: > 100 µM

## CC(=O)N1N=C(c2ccc(OCc3cn(CCN4C(=O)c5cccc6cccc(c56)C4=O)nn3)cc2)CC1c1ccccc1 (stereo not shown) [13a, 2-(2-(4-((4-(1-Acetyl-5-phenyl-4,5-dihydro-1H-pyrazol-3-yl)phenoxy)methyl)-1H-1,2,3-triazol-1-yl)ethyl)-1H-benzo[de]isoquinoline-1,3(2H)-dione]
[1]; Homo sapiens, MCF7, 24 h
  IC50: > 100 µM
[2]; Homo sapiens, MDA-MB-231, 24 h
  IC50: > 100 µM

## CC(=O)N1N=C(c2ccc(OCc3cn(CCN4C(=O)c5cccc6cccc(c56)C4=O)nn3)cc2)CC1c1ccc([N+](=O)[O-])cc1 (stereo not shown) [13d, 2-(2-(4-((4-(1-Acetyl-5-(4-nitrophenyl)-4,5-dihydro-1H-pyrazol-3-yl)phenoxy)methyl)-1H-1,2,3-triazol-1-yl)ethyl)-1H-benzo[de]isoquinoline-1,3(2H)-dione]
[1]; Homo sapiens, MCF7, 24 h
  IC50: > 100 µM
[2]; Homo sapiens, MDA-MB-231, 24 h
  IC50: > 100 µM

## COc1ccc(OC)c(C2CC(c3ccc(OCc4cn(CCCN5C(=O)c6cccc7cccc(c67)C5=O)nn4)cc3)=NN2C(C)=O)c1 (stereo not shown) [13g, 2-(3-(4-((4-(1-Acetyl-5-(2,5-dimethoxyphenyl)-4,5-dihydro-1H-pyrazol-3-yl)phenoxy)methyl)-1H-1,2,3-triazol-1-yl)propyl)-1H-benzo[de]isoquinoline-1,3(2H)-dione]
[3]
  IC50: > 100 µM
[1]; Homo sapiens, MCF7, 24 h
  IC50: 62.2 µM
[1]; [4]
  IC50 against MCF-7 cells: moderate cytotoxicity
[2]; Homo sapiens, MDA-MB-231, 24 h
  IC50: > 100 µM

## CC(=O)N1N=C(c2ccc(OCc3cn(CCN4C(=O)c5cccc6cccc(c56)C4=O)nn3)cc2)CC1[c-]1cccc1.[Fe+2].c1cc[cH-]c1 (stereo not shown) [15a, 2-(2-(4-((4-(1-Acetyl-5-ferrocenyl-4,5-dihydro-1H-pyrazol-3-yl)phenoxy)methyl)-1H-1,2,3-triazol-1-yl)ethyl)-1H-benzo[de]isoquinoline-1,3(2H)-dione]
[1]; [4]
  IC50: > 100 µM
[2]; [4]
  IC50: > 100 µM

## CC(=O)N1N=C(c2ccc(OCc3cn(C(C)CN4C(=O)c5cccc6cccc(c56)C4=O)nn3)cc2)CC1[c-]1cccc1.[Fe+2].c1cc[cH-]c1 (stereo not shown) [15b, 2-(2-(4-((4-(1-Acetyl-5-ferrocenyl-4,5-dihydro-1H-pyrazol-3-yl)phenoxy)methyl)-1H-1,2,3-triazol-1-yl)propyl)-1H-benzo[de]isoquinoline-1,3(2H)-dione]
[1]; [4]
  IC50: > 100 µM
[2]; [4]
  IC50: > 100 µM

## CC1=CC(=O)c2c(O)cccc2C1=O [Plumbagin, reference compound]
[1]; Homo sapiens, MCF7, 24 h
  IC50: 3.5 µM

## O=C(/C=C/c1ccc([N+](=O)[O-])cc1)c1ccc(OCc2cn(CCCN3C(=O)c4cccc5cccc(c45)C3=O)nn2)cc1 [12h, (E)-2-(3-(4-((4-(3-(4-nitrophenyl)acryloyl)phenoxy)methyl)-1H-1,2,3-triazol-1-yl)propyl)-1H-benzo[de]isoquinoline-1,3(2H)-dione]
[1]; Homo sapiens, MCF7, 24 h
  IC50: > 100 µM
[2]; Homo sapiens, MDA-MB-231, 24 h
  IC50: > 100 µM

## COc1ccc(C2CC(c3ccc(OCc4cn(CCCN5C(=O)c6cccc7cccc(c67)C5=O)nn4)cc3)=NN2C(C)=O)cc1 (stereo not shown) [13f, 2-(3-(4-((4-(1-Acetyl-5-(4-methoxyphenyl)-4,5-dihydro-1H-pyrazol-3-yl)phenoxy)methyl)-1H-1,2,3-triazol-1-yl)propyl)-1H-benzo[de]isoquinoline-1,3(2H)-dione]
[3]
  IC50: > 100 µM
[1]; Homo sapiens, MCF7, 24 h
  IC50: 98.1 µM
[1]; [4]
  IC50 against MCF-7 cells: moderate cytotoxicity
[2]; Homo sapiens, MDA-MB-231, 24 h
  IC50: > 100 µM

## COc1ccc(OC)c(/C=C/C(=O)c2ccc(OCc3cn(CCCN4C(=O)c5cccc6cccc(c56)C4=O)nn3)cc2)c1 [12g, (E)-2-(3-(4-((4-(3-(2,5-Dimethoxyphenyl)acryloyl)phenoxy)methyl)-1H-1,2,3-triazol-1-yl)propyl)-1H-benzo[de]isoquinoline-1,3(2H)-dione]
[1]; Homo sapiens, MCF7, 24 h
  IC50: > 100 µM
[2]; Homo sapiens, MDA-MB-231, 24 h
  IC50: > 100 µM
